Drawing on ChEMBL document CHEMBL1142375, “Fluorescent 7-diethylaminocoumarin pyrrolobenzodiazepine conjugates: synthesis, DNA interaction, cytotoxicity and differential cellular localization” (Bioorg Med Chem Lett, 2008), this text covers ΔTm, IC50 and Activity for 6 molecules.

The subject of assay [1] is DNA. As to the kind of experiment: Binding affinity to calf thymus DNA assessed as thermal denaturation temperature at 20 uM after 4 hrs. It is filed as nucleic-acid assay. The note with it: Bos taurus.
Assay [2] concerns DNA. As to the kind of experiment: Binding affinity to calf thymus DNA assessed as thermal denaturation temperature at 20 uM after 72 hrs. In kind it is nucleic-acid assay. The settings on record: Bos taurus.
For assay [3], the system named is OVCAR-5. Briefly: Cytotoxicity against human OVCAR5 cells after 96 hrs by Alamar blue method. The note with it: OVCAR-5, 96 h. In kind it is functional, cell-based. The method, boiled down: (§1)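 Cells were exposed to compound continuously for 96 h, and viability was read by Alamar blue. The IC50 is the mean with standard deviation of three independent experiments.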
A general note: Alamar Blue is a resazurin reagent that responds to reducing activity.

Assay [4] relates to LOX IMVI. As to the kind of experiment: Cytotoxicity against human LOXIMVI cells after 96 hrs by Alamar blue method. It is filed as functional, cell-based. The method in brief:
as §1

Assay [5] deals with DNA. As to the kind of experiment: Binding affinity to calf thymus DNA assessed as thermal denaturation temperature at 20 uM after 18 hrs. In kind it is nucleic-acid assay. The settings on record: Bos taurus.
Assay [6] relates to LOX IMVI. As to the kind of experiment: Cytotoxicity against human LOXIMVI cells after 24 hrs by Alamar blue method. In kind it is functional, cell-based.
In assay [7] the test system is OVCAR-5. As to the kind of experiment: Cytotoxicity against human OVCAR5 cells at 1 uM after 96 hrs by Alamar blue method. It is filed as functional, cell-based.
The subject of assay [8] is LOX IMVI. Briefly: Cytotoxicity against human LOXIMVI cells at 1 uM after 96 hrs by Alamar blue method. In kind it is functional, cell-based.

Activity calls are given as the source filed them. No cut-off for these calls is given here. Some results are limits rather than exact numbers.

For `CCN(CC)c1ccc2cc(C(=O)NCCCCCCCCOc3cc4c(cc3OC)C(=O)N3CCC[C@H]3C=N4)c(=O)oc2c1`, the ΔTm (in general, the shift of the melting midpoint relative to a reference) is 1.4 °C in assay [1], 2.9 °C in assay [2] and 2 °C in assay [5]. Also, the results for the IC50 in assay [3] and in assay [4] were 7.8 µM and 4.5 µM, respectively.
As for `COc1cc2c(cc1O)N=C[C@@H]1CCCN1C2=O`, the ΔTm was found to be 0.5 °C in assay [1], 0.8 °C in assay [2] and 0.7 °C in assay [5].
Regarding `CCN(CC)c1ccc2cc(C(=O)NCCCCNC(=O)CCOc3cc4c(cc3OC)C(=O)N3CCC[C@H]3C=N4)c(=O)oc2c1`, the ΔTm in assay [1] was 0.7 °C; in assay [2] it was 1 °C; in assay [5], 0.9 °C. For the same molecule, the IC50 in assay [3] and in assay [4] was over 10 µM throughout.
For `CCOC(=O)c1cc2ccc(N(CC)CC)cc2oc1=O`, the ΔTm in assay [1], in assay [2] and in assay [5] was 0.2 °C throughout. The IC50 in assay [3] and in assay [4] was over 10 µM each time.
Take `CCN(CC)c1ccc2cc(C(=O)NCCCOc3cc4c(cc3OC)C(=O)N3CCC[C@H]3C=N4)c(=O)oc2c1`: the ΔTm in assay [1] worked out at 3.4 °C; in assay [2] it was 3.9 °C; in assay [5] it was 3.6 °C. Also, the IC50 – broadly, the concentration needed to halve the response being measured – in assay [3] stood at 3.2 µM; in assay [4] it was 1.4 µM; in assay [6] it was 1.5 µM.
In the case of `COc1cc2c(cc1C)N=C[C@@H]1CCCN1C2=O`, the outcome in assay [7] and in assay [8] was inactive.
